Test results: ChEMBL document CHEMBL1828615, “Synthesis of a series of 3,4-methanoarginines as side-chain conformationally restricted analogues of arginine” (Bioorg Med Chem, 2011)

Tests used:
[1] = target: Nitric oxide synthase 1 (Rattus norvegicus) (UniProt P29476); experiment: Inhibition of rat nNOS assessed as nitric oxide-mediated oxidation of haemoglobin-A0 at 300 uM using L-arginine by haemoglobin capture assay
In short: (§1)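 For eNOS (bovine) and nNOS (rat), inhibition was tested as the effect of compound on L-arginine turnover, by hemoglobin capture at 30 °C. Buffer was 100 mM HEPES (pH 7.5) with 1.0 mM CaCl₂, 600 unit/mL calmodulin, NADPH, 0.125 mg/mL ferrous hemoglobin-A₀ and H₄B. Reactions were started with enzyme, and hemoglobin-A₀ oxidation was read at 401 nm.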

[2] = target: T1, Nitric oxide synthase, inducible (Mus musculus) (UniProt P29477); experiment: Inhibition of mouse iNOS assessed as nitric oxide-mediated oxidation of haemoglobin-A0 at 300 uM using L-arginine by haemoglobin capture assay
T1 sequence (whole entry): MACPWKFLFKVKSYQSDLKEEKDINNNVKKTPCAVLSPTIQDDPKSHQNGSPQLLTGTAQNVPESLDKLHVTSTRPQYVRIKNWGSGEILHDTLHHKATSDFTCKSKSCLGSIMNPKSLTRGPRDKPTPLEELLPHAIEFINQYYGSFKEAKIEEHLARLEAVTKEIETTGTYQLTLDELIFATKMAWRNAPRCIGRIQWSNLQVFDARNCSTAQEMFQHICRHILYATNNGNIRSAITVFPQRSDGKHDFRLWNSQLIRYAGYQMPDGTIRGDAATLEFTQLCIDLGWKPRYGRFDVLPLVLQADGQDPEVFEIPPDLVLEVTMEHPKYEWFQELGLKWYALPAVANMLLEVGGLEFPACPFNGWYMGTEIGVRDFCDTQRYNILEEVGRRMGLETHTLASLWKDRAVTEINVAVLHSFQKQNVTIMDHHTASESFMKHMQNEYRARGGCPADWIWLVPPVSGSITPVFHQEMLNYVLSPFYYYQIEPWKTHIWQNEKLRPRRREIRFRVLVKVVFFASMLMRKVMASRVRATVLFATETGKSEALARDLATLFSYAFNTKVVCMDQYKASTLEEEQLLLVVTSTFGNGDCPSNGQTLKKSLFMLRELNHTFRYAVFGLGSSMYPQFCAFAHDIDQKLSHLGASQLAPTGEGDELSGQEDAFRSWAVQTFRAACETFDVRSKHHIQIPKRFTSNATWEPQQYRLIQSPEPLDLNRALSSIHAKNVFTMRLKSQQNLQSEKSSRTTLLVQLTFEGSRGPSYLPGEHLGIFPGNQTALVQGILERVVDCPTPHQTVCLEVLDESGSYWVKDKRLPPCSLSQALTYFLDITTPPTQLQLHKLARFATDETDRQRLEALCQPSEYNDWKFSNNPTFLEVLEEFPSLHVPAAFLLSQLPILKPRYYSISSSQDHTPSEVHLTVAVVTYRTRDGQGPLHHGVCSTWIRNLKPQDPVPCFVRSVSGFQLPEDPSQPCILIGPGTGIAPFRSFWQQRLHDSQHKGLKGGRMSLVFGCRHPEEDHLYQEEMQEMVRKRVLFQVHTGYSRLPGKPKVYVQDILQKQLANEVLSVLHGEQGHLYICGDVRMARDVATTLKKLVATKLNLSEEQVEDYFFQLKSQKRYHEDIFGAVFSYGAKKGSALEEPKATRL
In short: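 Murine iNOS inhibition was measured against L-arginine as substrate in a hemoglobin capture assay at 30 °C, without calcium or calmodulin. The mix held NADPH, 0.125 mg/mL ferrous hemoglobin-A₀ and H₄B in 100 mM HEPES (pH 7.5). Enzyme addition initiated the reaction, and NO-mediated oxidation was monitored at 401 nm.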

[3] = target: T2, Nitric oxide synthase 3 (Bos taurus) (UniProt P29473); experiment: Inhibition of bovine eNOS assessed as nitric oxide-mediated oxidation of haemoglobin-A0 at 300 uM using L-arginine by haemoglobin capture assay; in short: as §1
T2 sequence (whole entry): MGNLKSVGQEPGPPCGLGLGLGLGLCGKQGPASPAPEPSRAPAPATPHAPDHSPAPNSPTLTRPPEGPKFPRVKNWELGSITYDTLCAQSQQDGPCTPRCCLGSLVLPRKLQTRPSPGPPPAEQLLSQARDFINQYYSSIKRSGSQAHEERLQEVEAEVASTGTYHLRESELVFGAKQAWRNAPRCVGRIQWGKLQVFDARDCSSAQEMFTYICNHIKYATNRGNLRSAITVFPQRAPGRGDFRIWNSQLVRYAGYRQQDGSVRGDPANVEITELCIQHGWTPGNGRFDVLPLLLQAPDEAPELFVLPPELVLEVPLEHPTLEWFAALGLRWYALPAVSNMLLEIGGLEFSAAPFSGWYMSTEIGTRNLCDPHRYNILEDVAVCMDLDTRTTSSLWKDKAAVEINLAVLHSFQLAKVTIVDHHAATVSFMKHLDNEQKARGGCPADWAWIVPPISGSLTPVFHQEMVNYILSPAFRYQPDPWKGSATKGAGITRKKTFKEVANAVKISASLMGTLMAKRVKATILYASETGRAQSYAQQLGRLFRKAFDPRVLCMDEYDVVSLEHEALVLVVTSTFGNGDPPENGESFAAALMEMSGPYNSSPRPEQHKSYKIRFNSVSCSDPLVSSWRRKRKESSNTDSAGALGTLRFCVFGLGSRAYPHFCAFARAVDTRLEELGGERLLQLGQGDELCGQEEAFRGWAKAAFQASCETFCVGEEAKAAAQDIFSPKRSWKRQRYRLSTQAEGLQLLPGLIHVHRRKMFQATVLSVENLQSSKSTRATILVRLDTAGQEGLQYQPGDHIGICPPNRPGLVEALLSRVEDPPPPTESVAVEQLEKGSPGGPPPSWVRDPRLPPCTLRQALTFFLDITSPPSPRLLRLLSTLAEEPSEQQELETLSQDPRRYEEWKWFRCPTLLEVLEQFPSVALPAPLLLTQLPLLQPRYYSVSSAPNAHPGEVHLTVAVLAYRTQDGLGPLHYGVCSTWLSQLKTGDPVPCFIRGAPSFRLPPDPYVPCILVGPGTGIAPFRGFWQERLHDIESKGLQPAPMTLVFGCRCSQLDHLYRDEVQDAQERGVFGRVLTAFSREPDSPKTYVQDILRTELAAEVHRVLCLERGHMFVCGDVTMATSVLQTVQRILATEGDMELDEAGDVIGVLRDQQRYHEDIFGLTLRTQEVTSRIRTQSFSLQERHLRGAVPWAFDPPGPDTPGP

[4] = Selectivity ratio of km rat nNOS to km mouse iNOS by Michaelis-Menten equation analysis
[5] = Selectivity ratio of km for bovine eNOS to km for mouse iNOS by Michaelis-Menten equation analysis

Chain of Nitric oxide synthase 1 (Rattus norvegicus) (P29476 whole entry): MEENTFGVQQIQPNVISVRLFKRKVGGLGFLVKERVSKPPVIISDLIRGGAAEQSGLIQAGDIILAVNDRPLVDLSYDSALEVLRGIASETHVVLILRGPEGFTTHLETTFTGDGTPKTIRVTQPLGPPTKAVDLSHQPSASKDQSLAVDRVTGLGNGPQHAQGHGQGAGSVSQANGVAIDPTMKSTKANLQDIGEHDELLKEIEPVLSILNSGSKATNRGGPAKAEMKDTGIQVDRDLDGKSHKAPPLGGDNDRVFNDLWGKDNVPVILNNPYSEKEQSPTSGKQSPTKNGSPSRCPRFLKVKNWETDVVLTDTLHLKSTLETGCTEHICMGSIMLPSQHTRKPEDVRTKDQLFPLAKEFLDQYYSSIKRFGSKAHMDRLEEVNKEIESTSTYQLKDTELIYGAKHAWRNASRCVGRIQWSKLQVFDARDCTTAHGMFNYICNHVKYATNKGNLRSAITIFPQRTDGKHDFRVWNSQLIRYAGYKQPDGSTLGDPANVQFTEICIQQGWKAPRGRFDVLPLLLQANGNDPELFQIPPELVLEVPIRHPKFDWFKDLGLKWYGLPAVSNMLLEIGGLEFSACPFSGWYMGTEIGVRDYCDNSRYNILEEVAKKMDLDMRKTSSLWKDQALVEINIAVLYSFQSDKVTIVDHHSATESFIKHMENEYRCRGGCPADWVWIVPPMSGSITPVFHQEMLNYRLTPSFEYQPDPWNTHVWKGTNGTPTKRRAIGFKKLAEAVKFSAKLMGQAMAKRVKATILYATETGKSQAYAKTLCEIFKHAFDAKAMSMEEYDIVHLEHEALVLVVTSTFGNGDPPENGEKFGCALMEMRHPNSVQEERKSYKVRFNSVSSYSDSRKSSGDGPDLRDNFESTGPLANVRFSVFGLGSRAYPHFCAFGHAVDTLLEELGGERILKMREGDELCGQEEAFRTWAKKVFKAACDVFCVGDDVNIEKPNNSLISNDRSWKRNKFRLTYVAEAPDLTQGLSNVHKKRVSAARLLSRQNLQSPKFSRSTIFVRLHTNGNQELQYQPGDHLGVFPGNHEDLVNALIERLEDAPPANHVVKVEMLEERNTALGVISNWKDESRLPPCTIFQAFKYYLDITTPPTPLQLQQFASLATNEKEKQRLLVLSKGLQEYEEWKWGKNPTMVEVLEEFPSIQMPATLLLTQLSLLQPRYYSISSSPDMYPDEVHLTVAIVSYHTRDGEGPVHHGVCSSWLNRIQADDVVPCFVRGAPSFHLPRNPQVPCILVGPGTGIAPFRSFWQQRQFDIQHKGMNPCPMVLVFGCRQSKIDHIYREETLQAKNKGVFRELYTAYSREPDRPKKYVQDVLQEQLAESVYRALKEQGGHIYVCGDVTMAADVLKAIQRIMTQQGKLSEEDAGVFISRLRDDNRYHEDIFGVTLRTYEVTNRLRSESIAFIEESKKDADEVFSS

| SMILES | inhibition [1] [%] | inhibition [2] [%] | inhibition [3] [%] | Ratio [4] | Ratio [5] |
| --- | --- | --- | --- | --- | --- |
| N=C(N)NC[C@@H]1C[C@H]1[C@H](N)C(=O)O | 16 | 26 | 45 | – | – |
| N=C(N)NC[C@H]1C[C@@H]1[C@@H](N)C(=O)O | 5 | 19 | 23 | – | – |
| N=C(N)NC[C@@H]1C[C@H]1[C@@H](N)C(=O)O | 13 | 19 | 4 | – | – |
| N=C(N)NC[C@@H]1C[C@@H]1[C@@H](N)C(=O)O | 10 | 24 | 4 | – | – |
| N=C(N)NC[C@H]1C[C@H]1[C@H](N)C(=O)O | – | – | – | 2.3 | 3.6 |
| N=C(N)NCCC[C@H](N)C(=O)O | – | – | – | 3.5 | 8.6 |
| N=C(N)NC[C@H]1C[C@@H]1[C@H](N)C(=O)O | – | – | – | 2.6 | 5.6 |
| N=C(N)NC[C@H]1C[C@H]1[C@@H](N)C(=O)O | 30 | 14 | 27 | – | – |
| N=C(N)NC[C@@H]1C[C@@H]1[C@H](N)C(=O)O | 30 | 22 | 16 | – | – |
